In paper PMC7862202 (Clinical Pharmacokinetics, 2020):

Columns and labels:
[1] = system: patients with locally advanced or metastatic ALK-positive NSCLC; conditions: 180 mg qd with a 7-day lead-in at 90 mg qd; crizotinib-refractory patients; cited from earlier work
human plasma proteins = conditions: cited from earlier work
[2] = cited from earlier work
[3] = system: patients with ALK + NSCLC who are ALK inhibitor naive; conditions: first interim analysis, blinded independent review committee; cited from earlier work
[4] = cited from earlier work; remark: listed apart in the source
[5] = cited from earlier work; remark: listed apart in the source
[6] = Population pharmacokinetic model; type: in vivo, human; conditions: for Variability in CL/F explained by albumin: albumin as covariate in the final model
Method in brief: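 Plasma measured by two validated LC/MS methods, combined range 0.1–2500 ng/mL. Inter-individual effects multivariate normal; residual error additive, proportional or mixed. Covariates tested on CL/F and V1/F in two steps. 1000 bootstrap replicates with replacement; 1000-replicate prediction-corrected VPC.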

native EML4-ALK = conditions: read-out: IC90 for inhibition of native EML4-ALK; cellular assays; cited from earlier work
[7] = cited from earlier work; remark: listed apart in the source
[8] = cited from earlier work; remark: listed apart in the source
[9] = cited from earlier work; remark: listed apart in the source
EML4-ALK mutants = conditions: read-out: IC90 range for EML4-ALK mutants; cellular assays; cited from earlier work
[10] = cited from earlier work; remark: listed apart in the source
[11] = single oral 180-mg radiolabeled dose, healthy volunteers

For `COc1cc(N2CCC(N3CCN(C)CC3)CC2)ccc1Nc1ncc(Cl)c(Nc2ccccc2P(C)(C)=O)n1` [brigatinib], the Median progression-free survival [1] is listed as 16.7 months, the “Bound to human plasma proteins” value (human plasma proteins) is listed as “approximately 90%” and the “Increase in unbound brigatinib systemic exposure (AUC0–∞), severe hepatic impairment (Child–Pugh C)” value [2] is listed as “approximately 37%”. The 12-month event-free rate [3] was 67%, the “Increase in unbound AUC0–∞, severe renal impairment vs normal renal function” value [4] was “approximately twofold” and the “Enzymes metabolizing the remainder to inactive or minor metabolites” value [5] was “primarily by cytochrome P450 (CYP) 3A and CYP2C8”. For the same molecule, the Oral bioavailability [5] was “orally bioavailable”, the “Variability in CL/F explained by albumin” value [6] was “approximately 5%” and the “Variability in CL/F explained by albumin” value ([6]; listed as Brigatinib) was “Albumin was included as a covariate on apparent clearance in the final population pharmacokinetic model, explaining approximately 5% of variability in apparent clearance”. For the same molecule, the “Albumin covariate effect on CL/F, bootstrap median (2.5th to 97.5th percentile)” value ([6]; bootstrap of 1000 replicates) was 0.656 (0.474–0.849), the “CL/F, bootstrap median (2.5th to 97.5th percentile)” value ([6]; bootstrap of 1000 replicates) was 10.6 (10.2–11.1) L/h and the “Mean transit time, bootstrap median (2.5th to 97.5th percentile)” value ([6]; bootstrap of 1000 replicates) was 0.9 (0.8–1.0) h. For the same molecule, the “Q1/F, bootstrap median (2.5th to 97.5th percentile)” value ([6]; bootstrap of 1000 replicates) was 12.8 (10.5–16.2) L/h, the “Q2/F, bootstrap median (2.5th to 97.5th percentile)” value ([6]; bootstrap of 1000 replicates) was 2.46 (1.09–4.76) L/h and the “V1/F, bootstrap median (2.5th to 97.5th percentile)” value ([6]; bootstrap of 1000 replicates) was 208 (193–219) L. The “V2/F, bootstrap median (2.5th to 97.5th percentile)” value ([6]; bootstrap of 1000 replicates) was 118 (83.6–147) L, the “V3/F, bootstrap median (2.5th to 97.5th percentile)” value ([6]; bootstrap of 1000 replicates) was 82.3 (57.6–112) L and the “No. of transit compartments, bootstrap median” value ([6]; bootstrap of 1000 replicates, fixed) was 2.35 (–). For the same molecule, the “Inter-individual variability of mean transit time, % (% CV)” value ([6]; final population PK model) was 59 (7.5) %, the “Mean transit time, model estimate (% CV)” value ([6]; final population PK model) was 0.9 (3.6) h and the “No. of transit compartments, model estimate” value ([6]; final population PK model, fixed at the population estimate) was 2.35. For the same molecule, the “Mean transit time, model estimate (% CV)” value ([6]; final population PK model, listed as Brigatinib) was 0.9 h, the “Higher CL/F at 95th percentile of albumin vs median albumin” value ([6]; predicted, higher than a patient with the median albumin value) was ~20% and the “Lower CL/F at 5th percentile of albumin vs median albumin” value ([6]; predicted, lower than a patient with the median albumin value) was “approximately 22%”. For the same molecule, the IC90 (native EML4-ALK) was 0.038 µM, the Solubility [7] was “high” and the Permeability [8] was “high”. For the same molecule, the “Overall radiolabeled dose recovered as unchanged drug” value [9] was “Approximately 50%”, the “Administered dose recovered in feces” value [9, 11] was “approximately 65%” and the “Administered dose recovered in urine” value [9, 11] was ~25%. For the same molecule, the “Unchanged brigatinib in feces” value [9, 11] was 41%, the “Unchanged brigatinib in urine” value [9, 11] was 86% and the IC90 (EML4-ALK mutants) was 0.022 to 0.762 µM. For the same molecule, the “Decrease in maximum plasma concentration following a high-fat meal” value [10] was 13% and the “Effect of a high-fat meal on AUC” value [10] was “without a corresponding decrease in AUC”.
